From PubChem BioAssay
CSC inhib = blocks cancer stem cells; cancer stem cell-like cells viability, luminescence; inhibition, % at 7.5 µM; hit rate 1.1% among 300,000; in the data active = inhibition above about 75%; inconclusive = no clear call, values can overlap the other calls; tested in HMLE shEcad cells
Calb FLC = C. albicans growth modulation with fluconazole. C. albicans CaCi-2 (fluconazole-resistant clinical isolate) + fluconazole, Alamar Blue growth, 48 h. growth inhibition, % (concentration not given with the values). hit rate 0.57% among 300,000;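 active = growth inhibition above about 58% in most replicates, limit read from the data, passing the limit was not always enough; inconclusive = exactly half the replicates above a set limit; inactive = most replicates below a set limit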;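 also: all wells also contain fluconazole at 8 µg/ml as a sub-toxic cotreatment; 0% = median of DMSO wells and 100% = median of geldanamycin control wells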
Mdm2 MdmX PPI = inhibitors of human Mdm2/MdmX interaction; O15151+Q00987; hit rate 3% among 330,000; SaOS-2 split-luciferase Mdm2/MdmX complementation, luminescence; inhibition, % at 8 µM;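 active = inhibition of at least 50% at 8 µM in the primary screen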
Target sequence (O15151 whole entry, looked up): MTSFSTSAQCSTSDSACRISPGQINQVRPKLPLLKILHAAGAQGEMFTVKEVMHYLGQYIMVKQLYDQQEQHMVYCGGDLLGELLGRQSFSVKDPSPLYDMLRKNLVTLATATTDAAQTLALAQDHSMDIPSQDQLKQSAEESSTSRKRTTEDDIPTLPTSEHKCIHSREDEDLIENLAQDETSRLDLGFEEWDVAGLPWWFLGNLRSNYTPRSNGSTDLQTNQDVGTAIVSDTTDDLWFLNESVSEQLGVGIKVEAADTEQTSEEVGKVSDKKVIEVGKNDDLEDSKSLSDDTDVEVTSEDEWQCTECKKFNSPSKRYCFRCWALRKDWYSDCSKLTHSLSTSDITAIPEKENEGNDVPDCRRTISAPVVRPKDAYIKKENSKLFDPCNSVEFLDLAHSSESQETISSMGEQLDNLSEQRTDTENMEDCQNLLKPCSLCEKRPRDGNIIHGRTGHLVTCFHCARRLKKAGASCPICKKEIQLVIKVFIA
Target sequence (Q00987 whole entry, looked up): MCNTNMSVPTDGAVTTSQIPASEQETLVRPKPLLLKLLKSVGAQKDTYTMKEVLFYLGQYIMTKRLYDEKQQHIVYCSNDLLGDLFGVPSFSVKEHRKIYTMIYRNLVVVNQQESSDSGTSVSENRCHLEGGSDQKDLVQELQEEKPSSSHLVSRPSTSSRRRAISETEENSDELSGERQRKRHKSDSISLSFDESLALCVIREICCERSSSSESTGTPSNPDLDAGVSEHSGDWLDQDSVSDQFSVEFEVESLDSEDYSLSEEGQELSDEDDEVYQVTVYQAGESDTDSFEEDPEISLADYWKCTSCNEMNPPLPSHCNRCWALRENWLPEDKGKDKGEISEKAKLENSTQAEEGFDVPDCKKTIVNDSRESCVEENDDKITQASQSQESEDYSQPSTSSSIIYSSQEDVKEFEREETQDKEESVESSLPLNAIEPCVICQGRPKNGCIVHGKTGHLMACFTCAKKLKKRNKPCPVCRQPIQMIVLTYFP
Beta cell apopt = beta cell apoptosis inhibition; AID 435005; protection from apoptosis, % (test concentration not listed); INS-1E cytokine-induced death, ATP luminescence, 48 h; percent of positive-control rescue, neutral wells zero; hit rate 0.8% among 300,000;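 active = Every replicate reaches about 75%, or at least half do and their mean reaches it too, limit read from the data; inconclusive = At least half of replicates reach the limit but their mean does not; inactive = Under half of replicates reach the limit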;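 also: 0% = cytokine-treated negative control wells and 100% = positive control rescue; higher means more ATP so stronger rescue from cytokine killing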
SKKanGAS inh = SKKanGAS growth inhibition | S. pyogenes SKKanGAS, kanamycin growth, BacTiter-Glo, 6 h | AID 1662 | hit rate 1.3% among 300,000 | inhibition, % at 7.5 µM;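 active = mean replicate score, as percent of positive control median, at least 50; inconclusive = mean below 50 but one replicate at or above 50; inactive = mean and every replicate below 50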;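 also: strain carries kanamycin resistance gene driven by streptokinase promoter and grows in 40 µg/ml kanamycin; loss of luminescence reflects streptokinase promoter inhibition or plain growth inhibition; 0% = median of DMSO wells and 100% = positive control at its reference dose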
T cruzi repl = blocks replication of Trypanosoma cruzi. T. cruzi beta-gal in NIH3T3, luminescence, 90 h. hit rate 1.4% among 300,000. inhibition, % (no concentration beside the values). AID 1885;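 active = mean inhibition across valid replicates above about 55%, limit read from the data; inconclusive = mean below that limit but half or more replicates reach it; inactive = mean below it, under half of replicates reach it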;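 also: signal also drops with host cell toxicity which is not excluded here; 0% = plate median of DMSO wells and 100% = zero luminescence signal; higher percent means less beta-gal luminescence so fewer parasites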
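Read-out: Parasite load inhibition, % | Test system: Mouse NIH/3T3 fibroblasts infected with β-gal-expressing T. cruzi Tulahuen C4 | Amount: 5,000 cells/well | Medium: DMEM, 2% fetal bovine serum | Signal: GalScreen β-gal luminescence, detergent lysis, 60 min | Timing: 3 h attach, ≥90 h co-culture | Also added: Tulahuen C4 trypomastigotes, 5000/well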
Mdm2 MdmX conf = human Mdm2/MdmX binding inhibition, confirmed; luminescent assay; hit rate 55% among 10,000; inhibition, % at 8 µM; shares compounds with Mdm2 MdmX PPI; in the data active = inhibition above about 40%
Full FLuc ctr = full-length luciferase inhibition in Mdm2/MdmX counter-screen. shares compounds with Mdm2 MdmX PPI. SaOS-2 full-length luciferase counterscreen, luminescence. inhibition, % at 8 µM. hit rate 77% among 6,200. AID 504607;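 active = mean inhibition at 8 µM reaching about 37%, which flags the compound as non-specific, limit read from the data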;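 also: p53-null SaOS-2 cells with luciferase driven by a doxycycline-inducible promoter; compound on cells about two nights before reading with doxycycline added after day one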
* hit, by the source's call; ? = inconclusive; nt = no result given. Hits are enriched below; roughly 5.7% of the tested compounds scored in any of these assays.

SMILES | CSC inhib | Calb FLC | Mdm2 MdmX PPI | Beta cell apopt | SKKanGAS inh | T cruzi repl | Mdm2 MdmX conf | Full FLuc ctr
CN(CC(=O)Nc1ccccc1Br)C(=O)c1n[nH]c2ccccc12 | nt | nt | 13 | nt | nt | nt | nt | nt
CCN1CCN(Cc2ccc(NC(=O)c3cc(NC(=O)N4CCNC4=O)cc(OC)c3)cc2C(F)(F)F)CC1 | -8 | 5 | 76* | -5 | 3 | 44 | 50* | 68*
O=S(=O)(Nc1ccc(F)cc1Cl)c1ccc(-c2cnc(C3CC3)o2)cc1 | nt | -2 | 56* | nt | 9 | -15 | 61* | 66*
Cn1c(N)c(C(=O)CSc2nc3ccccc3c(=O)n2Cc2ccccc2)c(=O)n(C)c1=O | -2 | 7 | 89* | 5 | 0 | -20 | 44* | 90*
COc1ccc(-c2cc(C3CCN(c4ccc(C(C)=O)cc4[N+](=O)[O-])CC3)[nH]n2)cc1 | 76* | -7 | 52* | 3 | 83* | 63* | 46* | 51*
CC(C)Cn1c(N)c(C(=O)COC(=O)c2ccc3c(c2)OCCO3)c(=O)n(C)c1=O | 4 | ? | 23 | 19 | -6 | 31 | nt | nt
COc1cc(OC)c2c(-c3ccccc3)cc(=O)oc2c1C(CCN1CCCC(C)C1)c1ccc(N(C)C)cc1 (stereo not drawn) | 30 | -22 | 77* | 16 | 18 | 45 | 18 | nt
CC(=O)c1c(C)[nH]c(C(=O)Nc2ccc(C)cc2Br)c1C | -8 | 0 | -11 | 1 | -9 | 4 | nt | nt
Cc1ccc(-n2c(=O)[nH]c3cc(C(=O)NC4CCN(Cc5ccccc5)CC4)ccc3c2=O)cc1 | -9 | -4 | 87* | 2 | -2 | -14 | 26 | nt
Cc1cc(C)n(-c2nnc(NC(C)(C)C)nn2)n1 | -1 | -39 | 2 | -3 | 2 | -9 | nt | nt
CCc1ccc(C(C)NC(=O)c2ccc3c(c2)OCO3)cc1 (stereo not drawn) | -5 | -5 | 17 | 0 | 36 | 12 | nt | nt
O=C(N/N=C/c1cccnc1)c1cccc(Cl)c1 | -8 | 4 | -14 | 6 | -3 | -11 | nt | nt
CN1CCN(S(=O)(=O)c2ccc(SCCOc3ccc(Cl)cc3)nc2)CC1 | nt | nt | 59* | 6 | nt | nt | 32 | nt
COc1ccc(NC(=S)NC(=O)c2ccc3c(c2)OCCO3)cc1 | -4 | nt | -144 | -6 | nt | nt | nt | nt
COc1ccc(/C=N/Nc2cc(C)nc3c(C)cccc23)cc1 | 27 | -20 | 97* | 47 | 15 | 74* | 56* | 77*
CCOC(=O)Nc1sc2nc(C)cc(C)c2c1-n1cccc1 | 3 | -2 | 31 | -1 | 0 | nt | nt | nt
Cc1noc(C)c1S(=O)(=O)Nc1ccc2c(c1)C(=O)N([C@H](C)CO)C[C@@H](C)[C@@H](CN(C)Cc1ccc3c(c1)OCO3)O2 | nt | nt | 10 | -7 | nt | nt | nt | nt
COC(=O)c1cn[nH]c1NC(=S)Nc1ccc(Cl)c(Cl)c1 | -5 | 28 | 56* | 11 | 8 | 9 | -20 | nt
Cc1ccc(-c2nc(N)c3c(-c4ccc(C)cc4)nn(C(C)(C)C)c3n2)cc1 | -7 | -5 | 9 | -1 | -8 | 5 | nt | nt
Cc1ccc(C2(C)NC(=O)N(CC(=O)NCc3ccccc3Cl)C2=O)cc1 (stereo not drawn) | -7 | 4 | -2 | 6 | 3 | 3 | nt | nt
COc1cc(C2C(C#N)=C(N)Oc3cc(O)ccc32)cc(OC)c1OC (stereo not drawn) | 61 | -1 | 65* | -8 | -8 | -38 | 67* | 67*
Clc1ccc(SCCOCCN2CCCCC2)cc1 | 36 | -42 | 10 | -1 | -4 | ? | nt | nt
CCCc1cc(=O)n2[nH]c(C)c(-c3ccccc3)c2n1 | 2 | -3 | 24 | 13 | 6 | -5 | nt | nt
CC(=O)Oc1c(-c2ccc(Br)o2)oc2ccccc2c1=O | 21 | 85* | 93* | 2 | 86* | -5 | 41* | 30
Cc1ccc(-c2nn3c(-c4ccco4)nnc3c3ccccc23)cc1S(=O)(=O)NCC1CCCO1 (stereo not drawn) | -10 | 9 | 53* | 24 | 15 | 35 | 39 | 68*
SMILES | CSC inhib | Calb FLC | Mdm2 MdmX PPI | Beta cell apopt | SKKanGAS inh | T cruzi repl | Mdm2 MdmX conf | Full FLuc ctr
Cc1[nH]n(-c2ccccc2)c(=O)c1/C=N/NC(=O)c1cccc([N+](=O)[O-])c1 | 5 | nt | 52* | -2 | nt | nt | 44* | 6
COc1ccc(OC)c(NC(=O)c2cc(-c3cc(Cl)ccc3O)n[nH]2)c1 | 62 | -46 | 88* | 35 | -3 | -2 | 75* | 42*
Cc1cccc(-n2c(SCC(=O)Nc3ncc(Cl)cc3Cl)nc3ccccc32)c1 | 50 | 45 | nt | -1 | 37 | 27 | nt | nt
Cc1cc(NC(=O)COC(=O)c2ccccc2S(=O)(=O)N(C)c2ccccc2)no1 | 27 | -1 | 96* | -10 | -5 | 4 | 72* | 43*
Cc1cccc(CNc2ncnc3ccc(-c4ccc5c(c4)OCCO5)cc23)c1 | 12 | nt | 66* | 108* | nt | nt | 33 | nt
Cc1cc(C(=O)NCCc2ccc(Cl)cc2)no1 | -4 | -12 | 5 | 0 | 2 | 1 | nt | nt
CC(C)Cn1c(N)c(C(=O)CSc2ccc3c(c2)OCCO3)c(=O)n(C)c1=O | -5 | 5 | 52* | 94* | 3 | 29 | 55* | 41*
COc1ccc(OCCn2cnc3ccccc32)cc1 | -9 | 0 | -9 | -7 | -5 | 17 | nt | nt
O=C(N/N=C/C=C/c1ccccc1)c1n[nH]c2c1CCC2 | 77* | -2 | 63* | 12 | -3 | -18 | 56* | 95*
CC1(c2ccc(OC(F)F)cc2)NC(=O)N(CC(=O)N2c3ccccc3NC(=O)C2(C)C)C1=O (stereo not drawn) | -12 | nt | 26 | -2 | nt | nt | nt | nt
CN(C(=O)COc1ccc(-c2nnco2)cc1)C1CCS(=O)(=O)C1 (stereo not drawn) | 1 | 32 | 22 | -5 | -5 | -8 | nt | nt
C=C(C)[C@@H]1CC[C@]2(C(=O)O)CC[C@]3(C)C(CCC4[C@@]5(C)CC[C@H](O)C(C)(C)C5CC[C@]43C)C12 (stereo partly drawn) | 94* | 2 | 94* | 3 | 25 | -14 | 7 | nt
Cc1cc(C)nc(SCC(=O)Nc2nonc2N)n1 | -14 | 2 | -4 | -5 | -1 | -7 | nt | nt
Cc1ccc(-c2nc3cnccn3c2Nc2ccc3c(c2)OCO3)o1 | -4 | -1 | 19 | 0 | -2 | 6 | nt | nt
COc1ccccc1N=C(C)C1=C(O)CC(c2ccccc2)CC1=O (stereo not drawn) | 41 | 4 | 61* | 28 | -2 | 24 | 55* | 79*
Cc1ccc([C@@H]2[C@@H]3C(=O)N(C)C(=O)[C@@H]3[C@@H]3C(=O)Nc4ccccc4C(=O)N23)cc1 | 34 | 1 | -4 | 6 | -4 | -24 | nt | nt
Cn1c(SC2=CS(=O)(=O)c3ccccc32)nc2ccccc21 | 46 | 92* | 70* | 13 | 0 | 0 | 53* | 3
COc1cc(C(=O)COC(=O)c2cnc(C)cn2)ccc1OC(F)F | -3 | 5 | 1 | nt | 38 | -7 | nt | nt
Cc1ccccc1NS(=O)(=O)c1ccc(C(=O)N2CCCC(C(F)(F)F)C2)cc1 (stereo not drawn) | -6 | 19 | 21 | nt | 14 | 0 | nt | nt
Cc1cc(C)c(NC(=O)CNC(=O)COC(=O)CNC(=O)c2ccc(Cl)cc2Cl)c(C)c1 | 10 | -1 | 10 | nt | -15 | -5 | nt | nt
